One data set is filed under the species Homo sapiens. Nature of the data set: Selectivity ratio of EC50 for human alpha1A-adrenergic receptor to EC50 for human beta3-adrenergic receptor.
For data set [1], the target named is T1, Alpha-2A adrenergic receptor (Homo sapiens, UniProt P08913).
T1 sequence (P08913 whole entry): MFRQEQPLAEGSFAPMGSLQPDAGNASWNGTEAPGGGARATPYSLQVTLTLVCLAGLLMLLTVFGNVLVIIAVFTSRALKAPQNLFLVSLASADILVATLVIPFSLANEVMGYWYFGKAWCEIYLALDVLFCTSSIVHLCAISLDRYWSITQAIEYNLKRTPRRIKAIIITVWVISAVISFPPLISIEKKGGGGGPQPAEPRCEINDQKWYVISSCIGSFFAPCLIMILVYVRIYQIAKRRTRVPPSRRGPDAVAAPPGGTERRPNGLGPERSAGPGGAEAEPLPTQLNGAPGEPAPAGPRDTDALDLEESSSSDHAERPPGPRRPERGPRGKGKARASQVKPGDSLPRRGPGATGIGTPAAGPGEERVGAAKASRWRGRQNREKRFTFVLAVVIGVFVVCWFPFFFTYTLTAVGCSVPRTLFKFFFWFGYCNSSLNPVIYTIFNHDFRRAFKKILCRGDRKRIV
Nature of the data set: Agonist activity at human alpha2A-adrenergic receptor.

For data set [2], the target named is T2, Alpha-2B adrenergic receptor (Homo sapiens, UniProt P18089).
T2 sequence (P18089 whole entry): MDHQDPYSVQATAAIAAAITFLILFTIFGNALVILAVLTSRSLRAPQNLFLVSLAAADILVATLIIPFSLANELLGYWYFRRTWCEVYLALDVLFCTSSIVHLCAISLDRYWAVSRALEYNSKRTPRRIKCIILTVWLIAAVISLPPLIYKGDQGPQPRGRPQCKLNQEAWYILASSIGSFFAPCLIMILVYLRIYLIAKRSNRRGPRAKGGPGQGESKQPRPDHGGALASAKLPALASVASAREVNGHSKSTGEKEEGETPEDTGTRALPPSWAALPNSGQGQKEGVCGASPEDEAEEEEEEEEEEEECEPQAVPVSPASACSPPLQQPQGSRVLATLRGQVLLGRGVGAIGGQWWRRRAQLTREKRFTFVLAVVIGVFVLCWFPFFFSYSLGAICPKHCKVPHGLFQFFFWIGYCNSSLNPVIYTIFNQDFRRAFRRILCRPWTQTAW
Nature of the data set: Agonist activity at human alpha2B-adrenergic receptor.

Data set [3] deals with T3, Alpha-2C adrenergic receptor (Homo sapiens, UniProt P18825).
T3 sequence (P18825 whole entry): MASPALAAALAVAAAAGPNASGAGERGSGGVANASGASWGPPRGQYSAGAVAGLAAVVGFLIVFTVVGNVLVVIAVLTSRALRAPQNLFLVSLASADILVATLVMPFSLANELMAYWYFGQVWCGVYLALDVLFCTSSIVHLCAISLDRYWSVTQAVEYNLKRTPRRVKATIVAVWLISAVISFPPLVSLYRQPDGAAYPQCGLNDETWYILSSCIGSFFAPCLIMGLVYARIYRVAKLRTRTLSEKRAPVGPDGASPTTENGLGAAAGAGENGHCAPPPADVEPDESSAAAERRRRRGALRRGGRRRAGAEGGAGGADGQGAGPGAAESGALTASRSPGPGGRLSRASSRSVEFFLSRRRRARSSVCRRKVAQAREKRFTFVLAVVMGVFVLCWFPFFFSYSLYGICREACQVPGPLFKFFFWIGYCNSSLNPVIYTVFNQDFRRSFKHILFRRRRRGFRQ
Nature of the data set: Agonist activity at human alpha2C-adrenergic receptor.

A further data set deals with Rattus norvegicus. Nature of the data set: Cardiotoxicity in anesthetized Sprague-Dawley rat assessed as increase in mean blood pressure at 3 mg/kg, iv measured for 30 mins relative to control. To be noted: in vivo, 0.5 h. The format is toxicity, organism-based. Summed up:
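Male Sprague-Dawley rats (200-300 g) were anesthetized with sodium pentobarbital (50 mg/kg i.p. plus 25 mg/kg s.c.). The compound was injected via the cannulated left femoral vein once BP and HR were stable, and HR and MBP were recorded for 30 min. Results are the maximum % increase or decrease from baseline, as mean ± SEM. Where given, silodosin (0.01 mg/kg iv) preceded the compound.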

For `Cc1n[nH]c2cc(OCCNC[C@H](O)c3cccc(NS(C)(=O)=O)c3)ccc12`, the Ratio EC50 in the data set filed under Homo sapiens came out at 10. In addition, the EC50 in data set [1], in data set [2] and in data set [3] was more than 10 µM each time. Also, the Activity with Rattus norvegicus is given as 24.2%.

Source of the values: ChEMBL document CHEMBL3600378 (J Med Chem, 2015).
